Test results reported in ChEMBL document CHEMBL5678806, “NMS-P937, an orally available, specific small-molecule polo-like kinase 1 inhibitor with antitumor activity in solid and hematologic malignancies” (Mol Cancer Ther, 2012).
Calls of active or inactive are those of the source. The calls are words filed in the database; no cut-off is given here.

Assays:
[1] = biological target: Serine/threonine-protein kinase haspin (Homo sapiens, UniProt Q8TF76); test: Inhibition of Haspin (unknown origin) in presence of [gamma-33P]ATP
[2] = biological target: Insulin receptor (Homo sapiens, UniProt P06213); test: Inhibition of IR (unknown origin) in presence of [gamma-33P]ATP
[3] = biological target: Serine/threonine-protein kinase 26 (Homo sapiens, UniProt Q9P289); test: Inhibition of MST4 (unknown origin) in presence of [gamma-33P]ATP
[4] = biological target: Serine/threonine-protein kinase Nek6 (Homo sapiens, UniProt Q9HC98); test: Inhibition of NEK6 (unknown origin) in presence of [gamma-33P]ATP
[5] = biological target: Proto-oncogene tyrosine-protein kinase ROS (Homo sapiens, UniProt P08922); test: Inhibition of ROS (unknown origin) in presence of [gamma-33P]ATP
[6] = biological target: Tyrosine-protein kinase ZAP-70 (Homo sapiens, UniProt P43403); test: Inhibition of ZAP70 (unknown origin) in presence of [gamma-33P]ATP
[7] = biological target: Activated CDC42 kinase 1 (Homo sapiens, UniProt Q07912); test: Inhibition of N-terminal GST-tagged recombinant human ACK1 (1 to 389 residues) expressed in baculovirus infected Sf21 cells assessed as residual activity at 1 uM relative to control
[8] = biological target: Casein kinase I isoform gamma-1 (Homo sapiens) (UniProt Q9HCP0); test: Inhibition of N-terminal 6His-tagged recombinant human CK1gamma1 (25 to 355 residues) expressed in baculovirus infected Sf21 cells assessed as residual activity at 1 uM relative to control
[9] = biological target: Ephrin type-A receptor 4 (Homo sapiens) (UniProt P54764); test: Inhibition of N-terminal His6-tagged recombinant human EphA4 (601 to 892 residues) expressed in baculovirus infected Sf21 cells assessed as residual activity at 1 uM relative to control
[10] = biological target: Homeodomain-interacting protein kinase 1 (Homo sapiens) (UniProt Q86Z02); test: Inhibition of N-terminal 6His-tagged recombinant human HIPK1 (158 to 555 residues) expressed in baculovirus infected Sf21 cells assessed as residual activity at 1 uM relative to control
[11] = biological target: Ribosomal protein S6 kinase alpha-4 (Homo sapiens) (UniProt O75676); test: Inhibition of N-terminal His6-tagged recombinant human MSK2 (2 to end residues) expressed in baculovirus infected Sf21 cells assessed as residual activity at 1 uM relative to control
[12] = biological target: Serine/threonine-protein kinase Nek3 (Homo sapiens) (UniProt P51956); test: Inhibition of N-terminal 6His-tagged recombinant full length human NEK3 expressed in baculovirus infected Sf21 cells assessed as residual activity at 1 uM relative to control
[13] = biological target: Protein kinase C delta type (Homo sapiens) (UniProt Q05655); test: Inhibition of N-terminal His6-tagged recombinant human PKCdelta (2 to end residues) expressed in Sf21 cells assessed as residual activity at 1 uM relative to control
[14] = tested on: SH-SY5Y; test: Antiproliferative activity against human SH-SY5Y cells assessed as inhibition of cell growth incubated for 72 hrs by cell-titer glo assay; assay type: functional, cell-based
[15] = tested on: MDA-MB-468; test: Antiproliferative activity against human MDA-MB-468 cells assessed as inhibition of cell growth incubated for 72 hrs by cell-titer glo assay; assay type: functional, cell-based; details: MDA-MB-468, 72 h
Outline: (§1)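 Cells seeded at 10,000–30,000/cm² (adherent) or 100,000/mL (nonadherent) in medium with 10% fetal calf serum; after 24 h, treated in duplicate with serial dilutions for 72 h. Viable cell number read by CellTiter-Glo luminescence; IC50 from sigmoidal fit; at least two independent experiments.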

[16] = tested on: SN12C; test: Antiproliferative activity against human SN12C cells assessed as inhibition of cell growth incubated for 72 hrs by cell-titer glo assay; assay type: functional, cell-based
[17] = tested on: SK-LU-1; test: Antiproliferative activity against human SK-LU-1 cells assessed as inhibition of cell growth incubated for 72 hrs by cell-titer glo assay; assay type: functional, cell-based; details: SK-LU-1, 72 h
[18] = Antiproliferative activity against human NCI-H2110 cells assessed as inhibition of cell growth incubated for 72 hrs by cell-titer glo assay; assay type: functional, cell-based; details: NCI-H2110, 72 h
Outline: (§2)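 Cells from ATCC or ECACC, kept in supplier-recommended medium with 1% penicillin-streptomycin at 37°C, 5% CO₂. Seeded at 10,000–30,000/cm² (adherent) or 100,000/mL (nonadherent) in medium with 10% fetal calf serum. Dosed after 24 h in duplicate with serial dilutions. Viable cells read by CellTiter-Glo 72 h later. IC50 from sigmoidal fit. At least two independent experiments.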

[19] = tested on: HOP-62; test: Antiproliferative activity against human HOP-62 cells assessed as inhibition of cell growth incubated for 72 hrs by cell-titer glo assay; assay type: functional, cell-based; details: HOP-62, 72 h; outline: as §1
[20] = tested on: OVCAR-3; test: Antiproliferative activity against human OVCAR-3 cells assessed as inhibition of cell growth incubated for 72 hrs by cell-titer glo assay; assay type: functional, cell-based; details: OVCAR-3, 72 h; outline: as §2
[21] = tested on: OVCAR-8; test: Antiproliferative activity against human OVCAR-8 cells assessed as inhibition of cell growth incubated for 72 hrs by cell-titer glo assay; assay type: functional, cell-based; details: OVCAR-8, 72 h; outline: as §2
[22] = Antiproliferative activity against human TF-1a cells assessed as inhibition of cell growth incubated for 72 hrs by cell-titer glo assay; assay type: functional, cell-based
[23] = tested on: SKM-1; test: Antiproliferative activity against human SKM-1 cells assessed as inhibition of cell growth incubated for 72 hrs by cell-titer glo assay; assay type: functional, cell-based; details: SKM-1, 72 h
[24] = tested on: HL-60; test: Antiproliferative activity against human HL-60 cells assessed as inhibition of cell growth incubated for 72 hrs by cell-titer glo assay; assay type: functional, cell-based; details: HL-60, 72 h; outline: as §1
[25] = tested on: SU-DHL-8; test: Antiproliferative activity against human SU-DHL-8 cells assessed as inhibition of cell growth incubated for 72 hrs by cell-titer glo assay; assay type: functional, cell-based; details: SU-DHL-8, 72 h
[26] = tested on: HT-29; test: Antiproliferative activity against human HT-29 cells assessed as inhibition of colony formation at <= 8 nmol/L incubated for 72 hrs and measured after 18 days by crystal violet staining based analysis; assay type: functional, cell-based
Outline: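 HT29 colon adenocarcinoma cells exposed to a range of concentrations for 72 h, then compound removed and cells replated and grown 18 days in compound-free medium; colony formation scored.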

[27] = Volume of distribution at steady state in nu/nu mouse at 10 mg/kg, iv by LC-MS analysis; assay type: ADME, organism-based; details: in vivo, read-out: Vdss
[28] = Half-life in nu/nu mouse at 10 mg/kg, iv by LC-MS analysis; assay type: ADME, organism-based; details: in vivo
[29] = tested on: A2780; test: Antiproliferative activity against human A2780 cells assessed as reduction in cell number at 0.5 to 1 uM incubated for 8 hrs followed by compound washout and measured after 24 to 48 hrs by cell titer glow assay; assay type: functional, cell-based; details: dose 0.5-1 µM
Outline: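 A2780 cells exposed to 0.5 or 1 μmol/L for 8 hours, then compound withdrawn; cells replated and grown 24 and 48 hours in drug-free medium before assessing cell growth.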

[30] = tested on: A2780; test: Induction of mitosis in human A2780 cells xenografted in nu/nu mouse assessed as decreased Histone H3 phosphorylation on Ser10 at 60 mg/kg, po administered for 12 to 24 hrs by immunohistochemistry analysis; assay type: functional, organism-based; details: time lower […], time upper 24.0 hrs

Chain of Serine/threonine-protein kinase 26 (Q9P289 whole entry): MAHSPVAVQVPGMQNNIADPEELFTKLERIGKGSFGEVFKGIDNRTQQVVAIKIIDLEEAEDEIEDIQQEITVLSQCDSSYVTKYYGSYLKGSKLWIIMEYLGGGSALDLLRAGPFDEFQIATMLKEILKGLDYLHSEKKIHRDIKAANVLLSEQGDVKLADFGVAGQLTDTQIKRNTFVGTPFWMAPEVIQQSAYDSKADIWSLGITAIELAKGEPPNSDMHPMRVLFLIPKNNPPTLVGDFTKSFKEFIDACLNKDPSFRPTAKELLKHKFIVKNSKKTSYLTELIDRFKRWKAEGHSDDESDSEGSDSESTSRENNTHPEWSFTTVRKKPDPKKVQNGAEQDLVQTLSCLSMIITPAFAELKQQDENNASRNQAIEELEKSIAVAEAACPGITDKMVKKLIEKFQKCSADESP
Chain of Homeodomain-interacting protein kinase 1 (Homo sapiens) (Q86Z02 whole entry, looked up, the tested form may be a part): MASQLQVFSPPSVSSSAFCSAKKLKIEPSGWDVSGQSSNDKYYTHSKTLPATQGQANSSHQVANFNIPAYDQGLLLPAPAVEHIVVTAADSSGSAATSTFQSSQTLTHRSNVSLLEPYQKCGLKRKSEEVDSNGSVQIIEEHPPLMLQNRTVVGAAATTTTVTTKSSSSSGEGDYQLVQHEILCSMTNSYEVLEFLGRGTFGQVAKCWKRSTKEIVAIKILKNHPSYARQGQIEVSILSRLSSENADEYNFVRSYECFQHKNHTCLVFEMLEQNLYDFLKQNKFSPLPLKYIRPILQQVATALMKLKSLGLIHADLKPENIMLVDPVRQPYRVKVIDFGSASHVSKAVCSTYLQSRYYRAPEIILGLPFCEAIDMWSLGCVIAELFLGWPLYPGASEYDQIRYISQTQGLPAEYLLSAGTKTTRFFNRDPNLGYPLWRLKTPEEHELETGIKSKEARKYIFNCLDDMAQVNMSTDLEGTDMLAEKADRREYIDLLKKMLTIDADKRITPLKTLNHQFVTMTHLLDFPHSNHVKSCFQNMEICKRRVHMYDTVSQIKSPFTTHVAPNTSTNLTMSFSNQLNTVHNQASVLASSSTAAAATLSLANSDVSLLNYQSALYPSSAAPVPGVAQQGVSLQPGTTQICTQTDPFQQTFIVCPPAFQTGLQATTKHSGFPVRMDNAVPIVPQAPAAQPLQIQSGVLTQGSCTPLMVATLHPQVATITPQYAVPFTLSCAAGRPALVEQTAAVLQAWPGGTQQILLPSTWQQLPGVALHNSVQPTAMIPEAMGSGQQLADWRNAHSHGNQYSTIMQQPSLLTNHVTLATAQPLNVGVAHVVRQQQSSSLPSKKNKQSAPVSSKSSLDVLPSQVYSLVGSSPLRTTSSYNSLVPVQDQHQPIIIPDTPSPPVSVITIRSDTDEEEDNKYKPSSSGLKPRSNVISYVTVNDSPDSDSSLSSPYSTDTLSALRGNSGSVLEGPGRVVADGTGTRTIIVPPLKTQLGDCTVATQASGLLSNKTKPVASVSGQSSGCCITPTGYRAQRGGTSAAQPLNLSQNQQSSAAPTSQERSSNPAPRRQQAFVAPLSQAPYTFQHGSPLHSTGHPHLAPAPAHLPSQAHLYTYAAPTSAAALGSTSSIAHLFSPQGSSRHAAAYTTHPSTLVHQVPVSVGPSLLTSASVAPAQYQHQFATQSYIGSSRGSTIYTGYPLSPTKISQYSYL
Chain of Serine/threonine-protein kinase haspin (Q8TF76 whole entry): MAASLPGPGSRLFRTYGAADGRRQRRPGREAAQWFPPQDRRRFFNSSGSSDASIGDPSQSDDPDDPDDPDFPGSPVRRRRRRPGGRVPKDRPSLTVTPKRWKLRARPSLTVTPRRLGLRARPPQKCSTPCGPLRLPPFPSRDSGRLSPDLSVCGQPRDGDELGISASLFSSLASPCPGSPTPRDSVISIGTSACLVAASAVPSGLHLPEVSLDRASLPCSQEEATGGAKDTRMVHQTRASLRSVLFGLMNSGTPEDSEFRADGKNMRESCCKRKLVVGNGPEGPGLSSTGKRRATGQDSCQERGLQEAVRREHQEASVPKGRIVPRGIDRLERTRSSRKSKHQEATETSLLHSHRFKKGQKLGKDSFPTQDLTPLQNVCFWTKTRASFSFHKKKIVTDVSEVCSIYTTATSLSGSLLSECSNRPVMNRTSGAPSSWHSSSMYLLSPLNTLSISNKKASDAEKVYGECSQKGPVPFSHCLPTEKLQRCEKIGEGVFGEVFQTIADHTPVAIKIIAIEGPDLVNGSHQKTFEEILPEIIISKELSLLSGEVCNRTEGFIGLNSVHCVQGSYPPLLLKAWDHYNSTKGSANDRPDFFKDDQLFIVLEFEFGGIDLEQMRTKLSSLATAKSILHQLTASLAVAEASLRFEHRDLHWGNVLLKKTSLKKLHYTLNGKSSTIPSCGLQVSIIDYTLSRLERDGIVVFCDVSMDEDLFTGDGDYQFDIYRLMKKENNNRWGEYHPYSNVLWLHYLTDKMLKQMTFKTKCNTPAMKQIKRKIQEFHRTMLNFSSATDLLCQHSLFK
Chain of Proto-oncogene tyrosine-protein kinase ROS (P08922 whole entry): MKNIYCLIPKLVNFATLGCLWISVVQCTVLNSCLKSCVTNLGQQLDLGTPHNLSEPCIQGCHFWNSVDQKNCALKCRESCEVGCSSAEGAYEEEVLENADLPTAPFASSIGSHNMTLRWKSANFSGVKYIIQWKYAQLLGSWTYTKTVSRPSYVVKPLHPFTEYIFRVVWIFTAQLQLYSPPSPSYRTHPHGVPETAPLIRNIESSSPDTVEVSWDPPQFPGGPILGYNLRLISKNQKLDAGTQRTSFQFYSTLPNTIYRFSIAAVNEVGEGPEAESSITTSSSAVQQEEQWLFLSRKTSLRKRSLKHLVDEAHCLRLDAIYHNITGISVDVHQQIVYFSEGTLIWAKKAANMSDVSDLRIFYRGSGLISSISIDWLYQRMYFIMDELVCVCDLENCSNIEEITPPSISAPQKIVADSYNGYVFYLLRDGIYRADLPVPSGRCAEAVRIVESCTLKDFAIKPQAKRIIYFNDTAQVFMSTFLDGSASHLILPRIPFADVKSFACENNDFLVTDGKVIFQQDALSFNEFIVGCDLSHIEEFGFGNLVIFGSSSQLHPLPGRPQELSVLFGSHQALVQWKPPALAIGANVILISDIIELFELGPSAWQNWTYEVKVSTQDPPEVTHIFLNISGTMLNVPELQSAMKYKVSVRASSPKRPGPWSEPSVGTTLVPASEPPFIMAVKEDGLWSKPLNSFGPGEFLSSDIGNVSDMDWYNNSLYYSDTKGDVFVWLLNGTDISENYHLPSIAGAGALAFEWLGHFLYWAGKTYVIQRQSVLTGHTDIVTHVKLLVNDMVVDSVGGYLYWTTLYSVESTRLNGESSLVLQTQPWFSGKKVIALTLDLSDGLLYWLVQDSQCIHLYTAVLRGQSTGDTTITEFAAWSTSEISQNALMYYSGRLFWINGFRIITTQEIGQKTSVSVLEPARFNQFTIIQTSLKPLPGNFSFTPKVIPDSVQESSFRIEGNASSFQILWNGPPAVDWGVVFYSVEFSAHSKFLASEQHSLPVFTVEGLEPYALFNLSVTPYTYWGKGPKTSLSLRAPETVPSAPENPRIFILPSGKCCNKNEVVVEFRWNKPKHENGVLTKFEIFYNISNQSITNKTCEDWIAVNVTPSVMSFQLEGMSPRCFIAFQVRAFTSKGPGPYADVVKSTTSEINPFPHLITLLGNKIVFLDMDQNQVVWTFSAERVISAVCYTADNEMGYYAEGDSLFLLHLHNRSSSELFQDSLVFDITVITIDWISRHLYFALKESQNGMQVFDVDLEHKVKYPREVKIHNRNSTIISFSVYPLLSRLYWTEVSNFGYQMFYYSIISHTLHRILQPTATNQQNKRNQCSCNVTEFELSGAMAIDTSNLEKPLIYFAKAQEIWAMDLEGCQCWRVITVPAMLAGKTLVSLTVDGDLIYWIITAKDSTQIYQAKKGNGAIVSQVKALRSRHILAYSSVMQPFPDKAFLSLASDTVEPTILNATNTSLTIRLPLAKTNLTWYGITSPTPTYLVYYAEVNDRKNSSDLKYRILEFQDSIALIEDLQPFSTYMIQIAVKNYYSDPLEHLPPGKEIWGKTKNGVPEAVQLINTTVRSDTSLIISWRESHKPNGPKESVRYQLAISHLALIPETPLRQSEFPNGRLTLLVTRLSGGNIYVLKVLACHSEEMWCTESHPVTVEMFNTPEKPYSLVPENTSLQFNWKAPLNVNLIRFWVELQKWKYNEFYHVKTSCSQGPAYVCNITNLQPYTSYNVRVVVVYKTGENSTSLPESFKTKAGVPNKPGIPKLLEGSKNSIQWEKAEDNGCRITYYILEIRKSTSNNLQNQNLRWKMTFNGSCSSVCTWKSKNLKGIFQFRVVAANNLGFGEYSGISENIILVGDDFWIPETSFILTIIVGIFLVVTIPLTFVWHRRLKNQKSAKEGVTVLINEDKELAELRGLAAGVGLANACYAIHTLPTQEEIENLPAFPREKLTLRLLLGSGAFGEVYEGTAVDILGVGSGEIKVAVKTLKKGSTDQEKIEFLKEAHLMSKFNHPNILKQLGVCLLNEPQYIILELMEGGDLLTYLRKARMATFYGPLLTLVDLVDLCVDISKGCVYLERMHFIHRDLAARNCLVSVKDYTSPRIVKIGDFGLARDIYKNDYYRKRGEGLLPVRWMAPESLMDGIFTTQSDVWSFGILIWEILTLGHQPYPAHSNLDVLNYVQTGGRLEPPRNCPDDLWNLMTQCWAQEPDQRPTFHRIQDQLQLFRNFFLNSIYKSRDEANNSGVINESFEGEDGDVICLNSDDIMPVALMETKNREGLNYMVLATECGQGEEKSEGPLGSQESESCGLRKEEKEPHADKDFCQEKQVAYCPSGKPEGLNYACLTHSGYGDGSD
Chain of Serine/threonine-protein kinase Nek6 (Q9HC98 whole entry): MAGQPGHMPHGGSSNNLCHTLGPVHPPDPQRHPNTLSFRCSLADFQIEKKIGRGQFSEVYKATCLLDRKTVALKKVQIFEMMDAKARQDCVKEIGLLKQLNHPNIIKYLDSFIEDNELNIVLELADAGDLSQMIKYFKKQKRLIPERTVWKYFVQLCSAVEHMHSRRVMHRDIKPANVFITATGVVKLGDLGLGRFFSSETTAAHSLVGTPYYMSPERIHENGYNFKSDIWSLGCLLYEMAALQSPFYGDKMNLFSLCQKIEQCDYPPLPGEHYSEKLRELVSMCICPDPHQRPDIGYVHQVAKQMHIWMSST

Q: Which results are given for `CN1CCN(c2ccc(OC(F)(F)F)c(Nc3ncc4c(n3)-c3c(c(C(N)=O)nn3CCO)CC4)c2)CC1` [ONVANSERTIB]?
A: IC50 [1]: > 10 µM; IC50 [2]: > 10 µM; IC50 [3]: > 10 µM; IC50 [4]: > 10 µM; IC50 [5]: > 10 µM; IC50 [6]: > 10 µM; Activity [7]: 89%; Activity [8]: 60%; Activity [9]: 80%; Activity [10]: 90%; Activity [11]: 85%; Activity [12]: 118%; Activity [13]: 93%; IC50 [14]: 30 nM; IC50 [15]: 83 nM; IC50 [16]: 62 nM; IC50 [17]: 443 nM; IC50 [18]: 68 nM; IC50 [19]: 209 nM; IC50 [20]: 41 nM; IC50 [21]: 59 nM; IC50 [22]: 1780 nM; IC50 [23]: 60 nM; IC50 [24]: 73 nM; IC50 [25]: 31 nM; Activity [26]: Active; Vd [27]: 1.7 L/kg; half-life [28]: 54 min; Activity [29]: Active; Activity [30]: Active
